ChEMBL document CHEMBL1129458, “Indole inhibitors of human nonpancreatic secretory phospholipase A2. 3. Indole-3-glyoxamides” (J Med Chem, 1996)

Experiments:
[1] = molecular target: T1, Phospholipase A2, membrane associated (Homo sapiens, UniProt P14555); experiment: Inhibition of human nonpancreatic secretory Phospholipase A2 through chromogenic assay
T1 sequence (P14555 whole entry): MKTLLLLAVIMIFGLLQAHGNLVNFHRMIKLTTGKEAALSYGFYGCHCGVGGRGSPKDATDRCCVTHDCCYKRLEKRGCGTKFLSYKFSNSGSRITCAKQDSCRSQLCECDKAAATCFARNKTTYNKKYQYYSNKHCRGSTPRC

[2] = Mole fraction of the IC50 concentration of compound divided by the total lipid concentration (1230 uM) in a chromogenic assay; format: functional
[3] = Mole fraction is the IC50 concentration divided by the total lipid concentration (4000 uM) in DOC/PC assay; format: functional
Procedure, shortened: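 The value is a mole fraction: the DOC/PC assay IC50 (3 nM hnps-PLA2; 3 mM DOC/1 mM [14C]PC micelles; 1 h at 40 °C; released [14C]oleic acid counted) divided by the total lipid concentration of 4000 µM.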

[4] = molecular target: T1, Phospholipase A2, membrane associated; experiment: Inhibition of human nonpancreatic secretory Phospholipase A2 through DOC/PC assay
Procedure, shortened: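 hnps-PLA2 (10 ng per tube; 3 nM) was preincubated with test compound in DMSO in pH 8 Tris buffer with 0.2 M NaCl, 2 mM CaCl2 and fatty-acid-free BSA. The substrate was sonicated mixed micelles (final 3 mM deoxycholate/1 mM PC) with [14C]-palmitoyl-oleoyl-PC. Reactions ran 1 h at 40 °C and were stopped with Dole reagent. Released [14C]oleic acid was extracted with heptane/silica and counted. IC50 was calculated against diluent controls.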

Cavia porcellus [5] = organism: Cavia porcellus; experiment: Inhibition Arachidonic acid(AA) induced contraction of GP lung tissue; format: functional
Procedure, shortened: (§1)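 Guinea pig lung pleural strips were contracted with either hnps-PLA2 or arachidonic acid, the latter serving as the control challenge for selectivity. Antagonism is given as KB.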

Cavia porcellus [6] = organism: Cavia porcellus; experiment: Inhibition of Phospholipase A2 induced contraction of GP lung tissue; format: functional; procedure, shortened: as §1
Phospholipase A2 [7] = molecular target: T2, Phospholipase A2 (Homo sapiens, UniProt P04054); experiment: Compound was tested for inhibition of human secretory pancreatic Phospholipase A2
T2 sequence (P04054 whole entry): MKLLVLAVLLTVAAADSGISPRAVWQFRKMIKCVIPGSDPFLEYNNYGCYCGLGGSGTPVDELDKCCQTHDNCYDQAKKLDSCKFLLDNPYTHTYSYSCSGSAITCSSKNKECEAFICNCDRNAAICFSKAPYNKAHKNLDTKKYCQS

[8] = molecular target: T3, Phospholipase A2, major isoenzyme (Sus scrofa, UniProt P00592); experiment: Compound was tested for inhibition of porcine secretory pancreatic Phospholipase A2
T3 sequence (P00592 whole entry): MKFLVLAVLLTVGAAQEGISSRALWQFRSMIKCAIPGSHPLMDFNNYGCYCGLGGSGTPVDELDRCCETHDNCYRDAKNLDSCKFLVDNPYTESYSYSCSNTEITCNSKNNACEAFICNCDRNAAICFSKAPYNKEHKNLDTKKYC

[9] = molecular target: T3, Phospholipase A2, major isoenzyme; experiment: Compound was tested for inhibition of porcine secreted pancreatic PLA2
Phospholipase A2 [10] = molecular target: T2, Phospholipase A2; experiment: Compound was tested for inhibition of human secretory pancreatic PLA2
[11] = molecular target: T3, Phospholipase A2, major isoenzyme; experiment: Compound was tested for inhibition of porcine secretory pancreatic PLA2
Phospholipase A2 [12] = molecular target: T2, Phospholipase A2; experiment: Compound was evaluated to inhibit human secretory pancreatic Phospholipase A2
Phospholipase A2 [13] = molecular target: T2, Phospholipase A2; experiment: Compound was tested for inhibition of human secreted pancreatic PLA2
[14] = molecular target: T1, Phospholipase A2, membrane associated; experiment: Compound was evaluated to inhibit human nonpancreatic secretory Phospholipase A2 through chromogenic assay; format: functional
Procedure, shortened: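 Chromogenic hnps-PLA₂ hydrolysis assay with 16 nM enzyme and 1.23 mM (1230 µM) total lipid substrate. IC₅₀ was determined, and the mole-fraction value is the IC₅₀ divided by the total lipid concentration.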

Compound | IC50 [1] [µM] | Mole fraction [2] | Mole fraction [3] | IC50 [4] [µM] | ED50 (Cavia porcellus [5]) [µM] | KB (Cavia porcellus [6]) [µM] | also measured
COc1ccc2c(c1)c(C(=O)C(N)=O)c(C)n2Cc1ccccc1 | 2.56 | 0.00012 | – | – | – | – | –
Cc1c(C(=O)C(N)=O)c2c(O[C@@H](C)C(=O)O)cccc2n1Cc1ccccc1 | 0.188 | 0.00015 | 3.4e-05 | 0.136 | – | – | –
NC(=O)C(=O)c1c(C2CC2)n(Cc2ccccc2-c2ccccc2)c2cccc(OCC(=O)O)c12 | 0.006 | 5e-06 | 5.8e-06 | 0.023 | >10 | 0.075 | –
CCc1c(C(=O)C(N)=O)c2c(OC(C)(C)C(=O)O)cccc2n1Cc1ccccc1 | 0.025 | 2.1e-05 | 7.3e-06 | 0.029 | >30 | 0.143 | –
Cc1c(C(=O)C(N)=O)c2c(OCC(=O)O)cccc2n1Cc1ccccc1 | 0.011 | 8.9e-06 | 4.8e-06 | 0.019 | >10 | 0.14 | IC50 (Phospholipase A2 [7]): 0.761 µM; IC50 [8]: 0.015 µM
CCc1c(C(=O)C(N)=O)c2c(OCC(=O)O)cccc2n1Cc1ccccc1Cc1ccccc1 | 0.004 | 3.3e-06 | 1e-06 | 0.004 | – | 0.052 | IC50 (Phospholipase A2 [7]): 0.062 µM
Cc1c(C(=O)C(N)=O)c2c(O[C@H](C)C(=O)O)cccc2n1Cc1ccccc1 | 0.011 | 8.9e-06 | 1.5e-06 | 0.006 | – | – | –
CCc1c(C(=O)C(N)=O)c2c(O[C@@H](C)C(=O)O)cccc2n1Cc1ccccc1 | 0.141 | 0.00011 | – | – | – | – | –
Cc1c(C(=O)C(N)=O)c2c(OCC(=O)O)cccc2n1Cc1ccccc1Cl | 0.009 | 7.3e-06 | 6.3e-06 | 0.025 | >30 | 0.1 | –
CCc1c(C(=O)C(N)=O)c2c(OCC(=O)O)cccc2n1C(=O)c1ccccc1 | 0.081 | 6.6e-05 | 9.8e-06 | 0.039 | – | 0.34 | –
NC(=O)C(=O)c1c(C2CC2)n(Cc2ccccc2)c2cccc(OCC(=O)O)c12 | 0.028 | 2.3e-05 | 1e-05 | 0.041 | – | – | –
NC(=O)C(=O)c1cn(Cc2ccccc2)c2cccc(OCC(=O)O)c12 | 0.096 | 8e-05 | – | – | – | – | –
Cc1c(C(=O)C(N)=O)c2c(OCC(=O)O)cccc2n1Cc1cccc(-c2ccccc2)c1 | 0.009 | 7.3e-06 | 2e-06 | 0.008 | – | – | IC50 (Phospholipase A2 [7]): 0.57 µM; IC50 [8]: 0.007 µM
CCc1c(C(=O)C(N)=O)c2c(N(CC(=O)O)C(C)=O)cccc2n1Cc1ccccc1 | > 100 | – | – | – | – | – | –
Cc1c(C(=O)C(N)=O)c2c(OCC(=O)O)cccc2n1Cc1c(Cl)cccc1Cl | – | 5e-06 | 5.5e-06 | 0.022 | >30 | 0.077 | –
CCc1c(C(=O)C(N)=O)c2c(OCC(=O)O)cccc2n1Cc1cccc(Cl)c1 | 0.007 | 5.8e-06 | 6.3e-06 | 0.025 | 5 | 0.11 | IC50 [9]: 0.003 µM; IC50 (Phospholipase A2 [10]): 0.39 µM
CCc1c(C(=O)C(N)=O)c2c(CC(=O)O)cc(C)cc2n1Cc1ccccc1 | 0.008 | 6.5e-06 | 2e-06 | 0.008 | 3.16 | 0.124 | –
CCc1c(C(=O)C(N)=O)c2c(OCC(=O)O)cccc2n1Cc1ccccc1 [VARESPLADIB] | – | 7.3e-06 | 1.8e-06 | – | >30 | 0.083 | IC50 (Phospholipase A2 [7]): 0.228 µM; IC50 [11]: 0.048 µM
CCc1c(C(=O)C(N)=O)c2cc(OCCCC(=O)O)ccc2n1Cc1ccccc1 | – | 0.00017 | – | – | – | – | –
Cc1c(C(=O)C(N)=O)c2c(OCCCC(=O)O)cccc2n1Cc1ccccc1-c1ccccc1 | 0.243 | 0.0002 | – | – | – | – | –
CCc1c(C(=O)C(N)=O)c2c(OCC(N)=O)cccc2n1Cc1ccccc1 | 0.124 | 0.0001 | – | – | – | – | –
Cc1c(C(=O)C(N)=O)c2c(CCC(=O)O)cccc2n1Cc1ccccc1 | 0.145 | 0.00012 | – | – | – | 0.614 | IC50 (Phospholipase A2 [12]): > 100 µM

Compound | IC50 [1] [µM] | Mole fraction [2] | Mole fraction [3] | IC50 [4] [µM] | ED50 (Cavia porcellus [5]) [µM] | KB (Cavia porcellus [6]) [µM] | also measured
CCc1c(C(=O)C(N)=O)c2c(NCC(=O)O)cccc2n1Cc1ccccc1 | 1 | 0.00081 | – | – | – | – | –
Cc1c(C(=O)C(N)=O)c2c(OCC(=O)O)cccc2n1Cc1cccc2ccccc12 | 0.009 | 7.3e-06 | 4.3e-06 | 0.017 | >30 | 0.128 | IC50 (Phospholipase A2 [7]): 1.2 µM
CCc1c(C(=O)C(N)=O)c2c(SCC(=O)O)cccc2n1Cc1ccccc1 | 0.145 | 0.00012 | 5.3e-05 | 0.21 | – | – | –
CCCCCCCCn1c(C)c(C(=O)C(N)=O)c2c(OCC(=O)O)cccc21 | 0.008 | 6.5e-06 | 4.5e-06 | 0.018 | >30 | 0.061 | IC50 (Phospholipase A2 [13]): 0.78 µM
COc1cccc2c1c(C(=O)C(N)=O)c(C)n2Cc1ccccc1 | 0.551 | 0.00012 | – | – | – | – | –
CCc1c(C(=O)C(N)=O)c2c(N(CCC(=O)O)C(C)=O)cccc2n1Cc1ccccc1 | > 100 | – | – | – | – | – | –
CCCc1ccc2c(c1OCC(=O)O)c(C(=O)C(N)=O)c(CC)n2Cc1ccccc1 | 2.07 | 0.0017 | – | – | – | – | –
CCc1c(C(=O)C(N)=O)c2c(OC(C)C(=O)O)cccc2n1Cc1ccccc1 (centres undefined) | 0.011 | 8.9e-06 | 3.3e-06 | 0.013 | 3.16 | 0.21 | –
Cc1ccccc1Cn1c(C)c(C(=O)C(N)=O)c2c(OCC(=O)O)cccc21 | 0.015 | 1.3e-05 | 1.1e-05 | 0.045 | >30 | 0.154 | –
CCc1[nH]c2cccc(OCC(=O)O)c2c1C(=O)C(N)=O | 1.6 | 0.0013 | – | – | – | 3.41 | –
C=CCc1ccc2c(c1OCC(=O)O)c(C(=O)C(N)=O)c(CC)n2Cc1ccccc1 | 1.62 | 0.013 | – | – | – | – | –
CCc1c(C(=O)C(N)=O)c2c(OC(CCc3ccccc3)C(=O)O)cccc2n1Cc1ccccc1 (centres undefined) | 0.046 | 3.8e-05 | 6.5e-06 | 0.026 | >30 | 0.293 | –
Cc1c(C(=O)C(N)=O)c2c(OCC(=O)O)cccc2n1Cc1ccc(F)cc1 | 0.03 | 2.5e-05 | 1.9e-05 | 0.074 | >30 | 0.11 | –
Cc1c(C(=O)C(N)=O)c2c(/C=C/C(=O)O)cccc2n1Cc1ccccc1 | 46 | 0.036 | – | – | – | – | IC50 (Phospholipase A2 [12]): > 100 µM
Cc1c(C(=O)C(N)=O)c2c(OCC(=O)O)cccc2n1Cc1ccccc1-c1ccccc1 | 0.006 | 5e-06 | 7.5e-07 | 0.003 | >10 | 0.068 | IC50 (Phospholipase A2 [7]): 0.364 µM; IC50 [8]: 0.097 µM
CCc1c(C(=O)C(N)=O)c2c(OCC(=O)O)cccc2n1S(=O)(=O)c1ccccc1 | – | 2.3e-05 | – | – | – | 0.316 | IC50 [14]: 0.028 µM
NC(=O)C(=O)c1cn(Cc2ccccc2)c2ccc(OCCCC(=O)O)cc12 | – | 0.048 | – | – | – | – | –
COc1cccc2c1c(CC(N)=O)c(C)n2Cc1ccccc1 | 1.18 | 0.00012 | – | – | – | – | –
CCCc1c(C(=O)C(N)=O)c2c(OCC(=O)O)cccc2n1Cc1ccccc1-c1ccccc1 | – | 6.7e-05 | – | – | – | – | –
CCc1c(C(=O)C(N)=O)c2c(OCC(=O)O)cccc2n1Cc1ccccc1-c1ccccc1 | 0.006 | 5e-06 | 1.5e-06 | 0.006 | 30 | 0.057 | –
Cc1c(C(=O)C(N)=O)c2c(OCC(=O)O)cccc2n1Cc1ccc(-c2ccccc2)cc1 | 0.043 | 3.6e-05 | 3.8e-05 | 0.15 | – | – | IC50 (Phospholipase A2 [7]): 1.09 µM
Cc1c(C(=O)C(N)=O)c2c(OC(C)C(=O)O)cccc2n1Cc1ccccc1 (centres undefined) | 0.01 | 8.1e-06 | 2.3e-06 | – | >30 | 0.145 | –
